Results on 7 molecules are retold here after ChEMBL document CHEMBL1144051, “Structural considerations of NK109, an antitumor benzo[c]phenanthridine alkaloid” (J Nat Prod, 1999).

Data set [1] deals with HeLa. The data set is described as follows: Growth inhibition of human HeLa S3 cells after 72 hrs. The class given is functional, cell-based. In a few lines:
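HeLa S3 in Eagle's MEM with 10% calf serum and 60 µg/mL kanamycin, 37 °C, 5% CO2; seeded, grown 24 h, then exposed 72 h to compound diluted in 5% glucose at 0.01–10 µg/mL. Nuclei stained with methylene blue, cell number read at 660 nm; IC50 from growth rate relative to control.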

In data set [2] the test system is P388. As to the kind of experiment: Antitumor activity against mouse P388 cells xenografted CDF1 mouse at 75 mg/kg, iv administered on day 1 after 30 days relative to control. The data set is classed as functional. In short, it runs like this:
(§1)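 Female CDF1 mice, 6 weeks old, five per group, inoculated iv with P-388 leukemia cells (1 × 10^5 cells/body) on day 0; cells maintained by ip passage in DBA/2 mice. Single tail-vein injection on day 1 (0.1 mL per 10 g), vehicle 5% glucose or EtOH–Cremophore (1:1) diluted in 5% glucose. Followed 30 days; T/C (%) from median survival time, treated versus control.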

Data set [3] deals with Mus musculus. The data set is described as follows: Toxicity against mouse P388 cells xenografted CDF1 mouse assessed as survival time at 75 mg/kg, iv. Set-up: dose 75 mg/kg, route intravenous. The data set is classed as organism-based. The following applies: in vivo. In a few lines: as §1
Data set [4] has as its system Mus musculus. As to the kind of experiment: Toxicity against mouse P388 cells xenografted CDF1 mouse assessed as survival time at 50 mg/kg, iv. Set-up: dose 50 mg/kg, route intravenous. The data set is classed as organism-based. The following applies: in vivo. In short, it runs like this: as §1
A short description of data set [5]: Dissociation constant, pKa of the compound. The data set is classed as physicochemical.
Data set [6] concerns P388. The data set is described as follows: Antitumor activity against mouse P388 cells xenografted CDF1 mouse at 50 mg/kg, iv administered on day 1 after 30 days relative to control. The data set is classed as functional. In short, it runs like this: as §1
The subject of data set [7] is Mus musculus. The data set is described as follows: Toxicity against mouse P388 cells xenografted CDF1 mouse assessed as survival time at 150 mg/kg, iv. The data set is classed as organism-based. Set-up: dose 150 mg/kg, route intravenous. The note with it: in vivo. In short, it runs like this:
as §1

For data set [8], the system named is P388. The data set is described as follows: Antitumor activity against mouse P388 cells xenografted CDF1 mouse at 150 mg/kg, iv administered on day 1 after 30 days relative to control. The data set is classed as functional. In a few lines: as §1
Data set [9] concerns Mus musculus. As to the kind of experiment: Toxicity in mouse P388 cells xenografted CDF1 mouse assessed as decrease in body weight at 150 mg/kg, iv administered on day 1 after 30 days. The class given is organism-based. Also noted: dose 150 mg/kg, route intravenous. The following applies: in vivo, 720 h. In short, it runs like this:
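Female CDF1 mice, 6 weeks old, five per group, given P-388 cells iv (1 × 10^5 cells/body) on day 0, then a single tail-vein dose on day 1 in 5% glucose or EtOH–Cremophore (1:1) diluted in 5% glucose. Body weight tracked against untreated controls, reported as mean with s.e.mean.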

Data set [10] has as its system Mus musculus. The data set is described as follows: Toxicity against mouse P388 cells xenografted CDF1 mouse assessed as survival time at 6.25 mg/kg, iv. Also noted: dose 6.25 mg/kg, route intravenous. The data set is classed as organism-based. The note with it: in vivo. In short, it runs like this: as §1
For data set [11], the system named is Mus musculus. The data set is described as follows: Toxicity against mouse P388 cells xenografted CDF1 mouse assessed as survival time at 25 mg/kg, iv. The note with it: in vivo. Also noted: dose 25 mg/kg, route intravenous. The data set is classed as organism-based. In a few lines:
as §1

Data set [12] concerns P388. The data set is described as follows: Antitumor activity against mouse P388 cells xenografted CDF1 mouse at 25 mg/kg, iv administered on day 1 after 30 days relative to control. The data set is classed as functional. In short, it runs like this: as §1
Data set [13] relates to Mus musculus. As to the kind of experiment: Toxicity against mouse P388 cells xenografted CDF1 mouse assessed as survival time at 12.5 mg/kg, iv. The following applies: in vivo. The class given is organism-based. Set-up: dose 12.5 mg/kg, route intravenous. In a few lines:
as §1

For data set [14], the system named is P388. As to the kind of experiment: Antitumor activity against mouse P388 cells xenografted CDF1 mouse at 12.5 mg/kg, iv administered on day 1 after 30 days relative to control. The data set is classed as functional. In a few lines: as §1
In data set [15] the test system is P388. The data set is described as follows: Antitumor activity against mouse P388 cells xenografted CDF1 mouse at 6.25 mg/kg, iv administered on day 1 after 30 days relative to control. The class given is functional. In short, it runs like this:
as §1

≈ marks a conversion by molar mass, not a printed value.

Take `COc1ccc2c(c1O)CN(C)c1c-2ccc2cc3c(cc12)OCO3`: in data set [1], the IC50 was determined as 16.2 µg/mL (≈ 48.3 µM).

Turning to `COc1ccc2c(c[n+](C)c3c4cc5c(cc4ccc23)OCO5)c1O.O.O.O=S(=O)([O-])O`, the T/C in data set [2] is on record as 159%; in [6], 147%; in data set [8], 261%. Moreover, the IC50 in data set [1] amounted to 0.08 µg/mL. Moreover, the MSD in data set [3] was found to be 14.3 days; in [4], 13.2 days; in data set [7], 23.5 days. Moreover, in data set [5], the pKa stood at 5.3. For the same molecule, the Activity result in data set [9] is recorded as “Toxic”.

Take `COc1ccc2c(c[n+](C)c3c4cc5c(cc4ccc23)OCO5)c1OC.[Cl-]` [CHELERYTHRINE CHLORIDE]: the figures for the MSD in data set [10], in [11] and in data set [13] were 10 days, 1.1 days and 10 days, respectively. For the same molecule, the concentration for half-maximal inhibition (IC50) in data set [1] was 1.24 µg/mL. The T/C in [12] is on record as 12%; in data set [14], 111%; in data set [15], 111%.

The molecule `COc1c(O)ccc2c1c[n+](C)c1c3cc4c(cc3ccc21)OCO4.[Cl-]` [FAGARIDINE HYDROCHLORIDE] registered an IC50 in data set [1] of 3.99 µg/mL.

As for `COc1cc2c(ccc3c4cc(OC)c(OC)cc4c[n+](C)c23)cc1O.[Cl-]` [FAGARONINE], the results for the T/C in data set [2], in data set [6] and in data set [12] were 14%, 102% and 102%, respectively. In [1], this molecule had a half-inhibitory concentration (IC50) of 0.39 µg/mL. The MSD amounted to 9.5 days in [11], 1.3 days in [3] and 9.5 days in data set [4].

As to `COc1cc2c[n+](C)c3c4cc5c(cc4ccc3c2cc1OC)OCO5.[Cl-]` [NITIDINE CHLORIDE], the T/C in data set [2] was determined as 46%; in data set [6] it was 102%; in data set [12], 108%. This molecule registered an IC50 in data set [1] of 0.05 µg/mL. Also, the values for the MSD in [11], in [3] and in data set [4] were 10 days, 4.3 days and 9.5 days, respectively.

With `C[n+]1cc2c3c(ccc2c2ccc4cc5c(cc4c21)OCO5)OCO3.[Cl-]` [SANGUINARIUM CHLORIDE], half-maximal inhibition in data set [1] (IC50) was put at 0.16 µg/mL. The MSD amounted to 2.3 days in data set [11], 1.1 days in data set [4] and 9.5 days in [13]. For the same molecule, the values for the T/C in [6], in [12] and in [14] were 12%, 25% and 102%, respectively.

For orientation: IC50 means the concentration needed to halve the response being measured. A higher IC50 goes with lower potency. A word on the T/C: it is the result in the treated group divided by that in the control group, in per cent. As a reminder, the pKa is the pH at which an ionisable group is half protonated. Lower therefore signals a group that gives up its proton readily.
